Consider 2 compounds from PMC10132129 (RSC Advances, 2023).

Counter-ions that a name gives are not always drawn. Marks after values point to notes of the source that are not given here.

One assay addresses human PDE5A (Homo sapiens, UniProt O76074). Nature of the assay: In vitro PDE5 inhibitory activity. Type of assay: biochemical. The note with it: read-out: % Inhibition of PDE5.
The subject of assay [1] is streptozotocin-induced diabetic male rats. Nature of the assay: Body weight and relative reproductive organ weight in diabetic rats. Type of assay: in vivo, albino rats. The note with it: 5 mg kg^−1 b.w. In a few lines: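 Male albino rats (190–200 g), fasted overnight, given STZ 55 mg kg−1 ip with 5% glucose to drink; FPG >250 mg dL−1 at 72 h defined diabetes. Body weight recorded weeks 0, 5, 9. Organs weighed post-mortem; relative weight = organ/body weight × 100.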

Assay [2] shares this test system. Nature of the assay: Epididymal sperm characteristics. Type of assay: in vivo, albino rats. Conditions: 5 mg kg^−1 b.w, 9 weeks. The gist of the method: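 After 9 weeks' oral dosing of STZ-diabetic rats, cauda epididymal semen was diluted with normal saline in a red-cell pipette (0.5 to 101 mark). Count in Neubauer chamber at ×40, expressed as million cells per mL. Viability by eosin–nigrosin mixed 1:1 for 5 min, ~200 cells scored; unstained cells counted as live. Smears air-dried for morphology; n = 6.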

The test system is the same in assay [3]. Nature of the assay: Copulatory. The note with it: 5 mg kg^−1 b.w; day 63. The assay is classed as in vivo, albino rats. The gist of the method:
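STZ-diabetic males dosed orally for 9 weeks; tested on day 63. Females were ovariectomized and primed sc with 3-benzoyloxy-17b-estrol 48 h before and progesterone 500 μg 4 h before testing. Males adapted 10 min under dim red light, then paired 1:1. Mount, intromission and ejaculation latencies/frequencies and post-ejaculatory interval recorded; n = 6.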

Assay [4] shares this test system. Nature of the assay: Serum biochemical estimation in diabetic rats. Conditions: for Fasting plasma glucose / Fasting plasma glucose % reduced / Serum insulin / Serum insulin % increased: 5 mg kg^−1 b.w. Type of assay: in vivo, albino rats. In a few lines: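 STZ-diabetic male rats (55 mg kg−1 ip; FPG >250 mg dL−1) dosed orally 9 weeks in 0.5% Na-CMC; n = 6. Fasting retro-orbital blood taken under diethyl ether at weeks 0, 5, 9; serum spun 3500 rpm, 15 min. FPG by glucometer; ALT, AST, ALP, creatinine by commercial kits. Mean ± SD; one-way ANOVA with Tukey test.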

For assay [5] the test system is unchanged. Put plainly: Mating test. The assay is classed as in vivo, albino rats. The note with it: 5 mg kg^−1 b.w. In a few lines: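 In week 8, each treated diabetic male was housed 5 days with two virgin females. Daily vaginal smears checked for sperm. Sperm-positive females were kept 10 days, then euthanised (diethyl ether overdose) to count fetuses and corpora lutea. Mating success = females mated / females paired; male fertility = fetuses / corpora lutea.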

For assay [6] the test system is unchanged. Put plainly: Histopathological examination of testes. Type of assay: in vivo, albino rats. The note with it: 9 weeks. In a few lines: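 Testes from 9-week-dosed diabetic rats fixed in 10% formalin, paraffin-embedded, cut at 5 μm and H&E-stained; examined at ×400. Tubule diameter and epithelial height measured on 20 near-circular seminiferous tubule cross-sections from three slides (lower, middle, upper testis). n = 6; mean ± SD.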

Assay [7] is described as follows: ABTS^+· radical scavenging assay. Type of assay: biochemical. The note with it: read-out: IC50 against ABTS^+· free radical. The gist of the method:
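Radical-scavenging assay: test compound at 25–100 μg mL−1 mixed with ABTS+· solution and incubated 37 °C, 6 min. Absorbance read at 750 nm against blank. Ascorbic acid was the standard. Triplicate runs; IC50 reported.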

Setting [8] is: 9 weeks treatment, vs diabetic control.

As to `CCCc1nn(C)c2c(=O)[nH]c(-c3cc(S(=O)(=O)N4CCN(C)CC4)ccc3OCC)nc12` [Sildenafil citrate], on human PDE5A, the inhibition at 2.5 µg/mL amounted to 48.1 ± 1.48%, the inhibition at 5 µg/mL is 67.8 ± 1.21%, the inhibition at 7.5 µg/mL came out at 84.1 ± 0.86% and the inhibition at 10 µg/mL worked out at 97.3 ± 1.64%. For the same compound, in assay [1] (9 weeks), the Body weight is reported as 179.50 ± 5.05 g and the “Body weight % changed” value is −10.32 ± 3.18%. In addition, in assay [1] (0 week), the Body weight worked out at 200.33 ± 6.68 g. Also, in assay [1] (5 weeks), the Body weight is 170.83 ± 6.79 g and the “Body weight % changed” value was −14.69 ± 3.27%. In addition, in assay [2], the “Detached head from sperm” value is reported as 9.67 ± 2.73^z %, the Sperm abnormalities is given as 9.83 ± 0.75^ay %, the Sperm count is given as 56.69 ± 1.37 million cells per mL and the “Sperm count % reduced” value is 24.24 ± 3.66%. Moreover, in assay [2], the Sperm motility is 68.67 ± 3.14^by % and the Sperm viability was 68.17 ± 2.56^cz %. Moreover, in assay [3], the Ejaculatory latency is given as 948.83 ± 32.29^a sec, the Intromission frequency is reported as 8.20 ± 0.55^by no, the Intromission latency was 805.33 ± 23.84^bx sec and the Mount frequency is 578.50 ± 38.01^cy sec. For the same compound, in assay [3], the Mount latency is 539.67 ± 27.06^x sec and the Post ejaculatory interval came to 1311.67 ± 95.19 s. Moreover, in assay [4] (9 weeks), the Fasting plasma glucose is 190.67 ± 5.79 mg/dL, the “Fasting plasma glucose % reduced” value is on record as 45.28 ± 2.37%, the Serum insulin was 6.82 ± 0.14 mIU L^−1 and the “Serum insulin % increased” value is recorded as 99.58 ± 9.18%. In assay [4] (0 week), the Fasting plasma glucose is given as 348.67 ± 6.80^c mg dL^−1 and the Serum insulin was 3.43 ± 021^c mIU L^−1. For the same compound, in assay [4] (5 weeks), the Fasting plasma glucose was 219.17 ± 5.38 mg/dL, the “Fasting plasma glucose % reduced” value is given as 37.12 ± 2.15%, the Serum insulin is 6.00 ± 0.29 mIU L^−1 and the “Serum insulin % increased” value was 75.37 ± 3.54%. Besides, in assay [4] (setting [8]), the “Creatinine (Cr) level” value is “remarkable reduction”, the “Total bilirubin (TBIL) level” value is “remarkable reduction”, the “Total protein (TP) level” value is listed as “significant recovery” and the “Urea (U) level” value is recorded as “remarkable reduction”. Moreover, in assay [5], the Male fertility is 83.85 ± 3.98^z %, the Mating success was found to be 83.34%, the “No. of corpora lutea/rat” value is reported as 12.40 ± 0.52 and the No. of fetuses/rat is 10.40 ± 0.70^z. Moreover, in assay [5] (of 12 females paired), the “No. of females mated” value worked out at 10 and the “No. of females pregnant” value was 10. In assay [6] (5 mg kg^−1 b.w), the “Height of seminiferous epithelium” value was 70.60 ± 3.10^z μm and the “Mean seminiferous tubule diameter” value is recorded as 217.00 ± 15.14^y μm. For the same compound, the “Mean Johnson's score” value in assay [6] (5 mg kg^−1 b.w, range 1–10) is listed as 9.30 ± 0.48^z. The “Testicular histology (H&E)” value in assay [6] (oral treatment) is “marked development in the testicular structure”.
Take `O=C1O[C@H]([C@@H](O)CO)C(O)=C1O` [ascorbic acid]: the IC50 in assay [7] was found to be 169 ± 12.9 µM.

As usually defined, the inhibition is the share of the control response that was lost under treatment. Broadly, the IC50 is the concentration that gives 50% inhibition.
